# Measurements reported in ChEMBL document CHEMBL2176903, “P2-substituted N-acylprolylpyrrolidine inhibitors of prolyl oligopeptidase: biochemical evaluation, binding mode determination, and assessment in a cellular model of synucleinopathy” (J Med Chem, 2012).
# The source made the active and inactive calls. The calls are words filed in the database; no cut-off is given here.
# Assays:
# [1] = target: Dipeptidyl peptidase 2 (Homo sapiens, UniProt Q9UHL4); assay: Inhibition of human seminal plasma DPP2 assessed as pNA release from Lys-Ala-p-nitroanilide substrate pre-incubated with enzyme for 15 min prior to substrate addition by […]
# [2] = target: Prolyl endopeptidase (Sus scrofa, UniProt P23687); assay: Inhibition of pig PREP expressed in Escherichia coli using Z-Gly-Pro-p-nitroanilide substrate
# [3] = target: T1, Prolyl endopeptidase FAP (Mus musculus, UniProt P97321); assay: Inhibition of mouse recombinant FAP expressed in HEK293 cells assessed as pNA release from Ala-Pro-p-nitroanilide pre-incubated with enzyme for 15 mins prior to substrate addition by […]; format: cell-based
# T1 sequence (P97321 whole entry): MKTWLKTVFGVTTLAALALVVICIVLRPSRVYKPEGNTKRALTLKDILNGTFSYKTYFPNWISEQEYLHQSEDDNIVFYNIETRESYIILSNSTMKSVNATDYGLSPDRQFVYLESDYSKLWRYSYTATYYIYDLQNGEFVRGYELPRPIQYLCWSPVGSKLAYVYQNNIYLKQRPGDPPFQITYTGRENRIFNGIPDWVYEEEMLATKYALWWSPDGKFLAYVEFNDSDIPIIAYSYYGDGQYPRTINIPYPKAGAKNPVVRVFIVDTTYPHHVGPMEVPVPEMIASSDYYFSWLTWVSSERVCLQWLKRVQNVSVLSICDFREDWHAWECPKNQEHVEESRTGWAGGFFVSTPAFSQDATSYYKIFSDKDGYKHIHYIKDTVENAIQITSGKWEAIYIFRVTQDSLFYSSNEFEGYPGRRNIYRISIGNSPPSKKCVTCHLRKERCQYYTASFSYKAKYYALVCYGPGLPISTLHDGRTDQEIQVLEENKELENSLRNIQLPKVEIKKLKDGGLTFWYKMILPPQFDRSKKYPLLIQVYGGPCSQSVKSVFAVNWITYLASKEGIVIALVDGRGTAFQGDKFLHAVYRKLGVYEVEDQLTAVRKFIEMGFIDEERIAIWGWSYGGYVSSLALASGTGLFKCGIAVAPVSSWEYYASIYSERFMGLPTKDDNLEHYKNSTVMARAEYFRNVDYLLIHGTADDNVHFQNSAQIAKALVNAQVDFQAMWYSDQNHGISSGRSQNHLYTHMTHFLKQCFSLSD
# [4] = target: Dipeptidyl peptidase 4 (Homo sapiens, UniProt P27487); assay: Inhibition of human seminal plasma DPP4 assessed as pNA release from Gly-Pro-p-nitroanilide substrate pre-incubated with enzyme for 15 min prior to substrate addition by […]
# [5] = Inhibition of bovine testes DPP9 assessed as pNA release from Ala-Pro- p-nitroanilide substrate pre-incubated with enzyme for 15 min prior to substrate addition by […]; design: species or system Bos taurus
# [6] = target: T2, Prolyl endopeptidase (Homo sapiens) (UniProt P48147); assay: Inhibition of PREP in human SH-SY5Y cellular model of synucleinopathy over-expressing alpha-synuclein assessed as reduction in late apoptotic level 0.1 to 9 uM incubated for 3 days under oxidative stress condition by high content multiparametric method
# T2 sequence (whole entry): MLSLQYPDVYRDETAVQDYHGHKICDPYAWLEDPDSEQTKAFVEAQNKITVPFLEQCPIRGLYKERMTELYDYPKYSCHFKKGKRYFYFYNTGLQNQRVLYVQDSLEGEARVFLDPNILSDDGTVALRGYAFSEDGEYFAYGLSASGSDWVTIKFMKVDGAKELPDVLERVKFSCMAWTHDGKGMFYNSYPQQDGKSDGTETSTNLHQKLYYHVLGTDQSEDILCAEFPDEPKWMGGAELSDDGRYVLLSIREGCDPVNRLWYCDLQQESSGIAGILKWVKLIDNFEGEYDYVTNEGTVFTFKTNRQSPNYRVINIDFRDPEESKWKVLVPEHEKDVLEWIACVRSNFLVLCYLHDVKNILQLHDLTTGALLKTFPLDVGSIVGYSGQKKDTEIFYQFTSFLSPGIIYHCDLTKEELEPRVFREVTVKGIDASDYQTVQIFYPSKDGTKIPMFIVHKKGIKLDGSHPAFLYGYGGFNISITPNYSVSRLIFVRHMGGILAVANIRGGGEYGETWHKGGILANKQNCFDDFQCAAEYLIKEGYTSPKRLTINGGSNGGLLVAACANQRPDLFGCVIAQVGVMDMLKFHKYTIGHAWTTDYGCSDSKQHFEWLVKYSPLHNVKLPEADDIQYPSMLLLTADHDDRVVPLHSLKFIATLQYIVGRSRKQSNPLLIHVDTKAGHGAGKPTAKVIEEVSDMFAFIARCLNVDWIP
# In short: (§1)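 SH-SY5Y neuroblastoma cells overexpressing α-SYN were incubated with inhibitor for 3 days under oxidative stress from H₂O₂ plus FeCl₂. Aggregates were detected by thioflavin S staining. Late apoptosis was scored as nuclear condensation and fragmentation. Quantification used automated high-content imaging. Values are % of cells relative to the 1% DMSO control. Significance was tested by ANOVA with Dunnett's post-test (5% level).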
# [7] = target: T2, Prolyl endopeptidase (Homo sapiens); assay: Inhibition of PREP in human SH-SY5Y cellular model of synucleinopathy over-expressing alpha-synuclein assessed as reduction in alpha-synuclein aggregation 0.1 to 9 uM incubated for 3 days under oxidative stress condition by high content multiparametric method; in short: as §1
# Sequence of Prolyl endopeptidase (P23687 whole entry): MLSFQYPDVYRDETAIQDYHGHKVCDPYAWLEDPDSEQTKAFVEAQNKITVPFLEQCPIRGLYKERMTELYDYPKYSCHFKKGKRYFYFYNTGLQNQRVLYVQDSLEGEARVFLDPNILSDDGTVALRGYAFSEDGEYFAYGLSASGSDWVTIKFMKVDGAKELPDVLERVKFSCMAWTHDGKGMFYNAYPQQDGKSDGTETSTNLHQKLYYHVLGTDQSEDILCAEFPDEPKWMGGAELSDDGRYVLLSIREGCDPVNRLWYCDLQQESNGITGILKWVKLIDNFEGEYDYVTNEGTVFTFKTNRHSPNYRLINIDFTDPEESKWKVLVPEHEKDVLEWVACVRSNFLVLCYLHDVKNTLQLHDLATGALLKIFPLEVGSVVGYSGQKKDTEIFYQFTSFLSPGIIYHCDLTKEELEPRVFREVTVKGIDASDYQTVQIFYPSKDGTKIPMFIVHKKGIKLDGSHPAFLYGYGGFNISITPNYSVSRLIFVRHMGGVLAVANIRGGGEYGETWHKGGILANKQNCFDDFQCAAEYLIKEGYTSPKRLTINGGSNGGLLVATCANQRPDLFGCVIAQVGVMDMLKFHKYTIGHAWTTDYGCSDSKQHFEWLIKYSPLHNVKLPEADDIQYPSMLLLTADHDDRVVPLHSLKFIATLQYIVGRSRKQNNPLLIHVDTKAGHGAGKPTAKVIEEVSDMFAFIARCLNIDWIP
# Sequence of Dipeptidyl peptidase 4 (P27487 whole entry): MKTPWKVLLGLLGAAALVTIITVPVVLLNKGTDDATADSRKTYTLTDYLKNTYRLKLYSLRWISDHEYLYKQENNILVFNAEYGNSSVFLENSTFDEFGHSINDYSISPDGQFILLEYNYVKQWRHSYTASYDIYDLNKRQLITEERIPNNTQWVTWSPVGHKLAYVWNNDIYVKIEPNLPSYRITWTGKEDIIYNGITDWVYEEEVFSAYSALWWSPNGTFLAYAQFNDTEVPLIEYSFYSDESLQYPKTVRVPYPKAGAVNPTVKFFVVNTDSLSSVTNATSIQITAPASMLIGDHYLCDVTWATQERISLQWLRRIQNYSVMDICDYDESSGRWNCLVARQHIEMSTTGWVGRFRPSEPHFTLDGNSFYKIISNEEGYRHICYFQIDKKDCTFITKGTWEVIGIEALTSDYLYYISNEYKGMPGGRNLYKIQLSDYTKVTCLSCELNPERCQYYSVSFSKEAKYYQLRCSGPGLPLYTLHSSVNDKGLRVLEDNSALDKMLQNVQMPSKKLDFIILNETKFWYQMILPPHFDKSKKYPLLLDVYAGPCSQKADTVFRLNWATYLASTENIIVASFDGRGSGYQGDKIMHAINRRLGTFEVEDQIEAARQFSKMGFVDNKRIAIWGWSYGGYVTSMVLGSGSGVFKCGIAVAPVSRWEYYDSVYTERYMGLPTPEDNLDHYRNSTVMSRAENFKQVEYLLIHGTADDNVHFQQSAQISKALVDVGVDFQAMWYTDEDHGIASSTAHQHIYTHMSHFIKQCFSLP
Compound,IC50 [1] [µM],IC50 [2] [µM],IC50 [3] [µM],IC50 [4] [µM],IC50 [5] [µM],inhibition [6],inhibition [7]
O=C([C@@H]1C[C@H](n2cc(-c3ccc(Br)cc3)nn2)CN1C(=O)CCCc1ccccc1)N1CCCC1,> 100,0.014,> 100,> 100,> 10,,
O=C([C@@H]1C[C@H](n2ccnn2)CN1C(=O)OCc1ccccc1)N1CCCC1,> 100,1.16,> 100,> 100,67,,
N#C[C@@H]1CCCN1C(=O)[C@@H]1CCCN1C(=O)CCCc1ccccc1,> 100,,> 10,> 100,> 100,,
C[Si](C)(C)c1cn([C@H]2C[C@@H](C(=O)N3CCCC3)N(C(=O)OCc3ccccc3)C2)nn1,> 100,0.956,> 100,> 100,> 100,,
O=C([C@@H]1C[C@H](n2cc(-c3ccccc3)nn2)CN1C(=O)OCc1ccccc1)N1CCCC1,> 100,0.478,,> 100,> 100,,
O=C([C@@H]1C[C@H](n2cc(-c3ccccc3)nn2)CN1C(=O)CCCc1ccccc1)N1CCCC1,> 100,0.17,,> 100,> 100,,
[N-]=[N+]=N[C@@H]1C[C@@H](C(=O)N2CCCC2)N(C(=O)CCCc2ccccc2)C1,> 100,0.304,> 100,> 100,> 100,,
O=C([C@@H]1C[C@H](n2cc(-c3ccc(F)c(F)c3)nn2)CN1C(=O)CCCc1ccccc1)N1CCCC1,> 10,0.0172,> 5,> 100,< 100,,
O=C([C@@H]1C[C@H](n2cc(-c3ccccn3)nn2)CN1C(=O)CCCc1ccccc1)N1CCCC1,> 100,0.069,> 100,> 100,> 100,,
[N-]=[N+]=N[C@H]1C[C@@H](C(=O)N2CCCC2)N(C(=O)OCc2ccccc2)C1,> 100,0.364,> 100,> 100,> 100,,
O=C([C@@H]1CCCN1C(=O)OCc1ccccc1)N1CCCC1,> 100,,> 100,> 100,> 100,,
O=C([C@@H]1C[C@H](n2cc(-c3ccc(F)cc3F)nn2)CN1C(=O)CCCc1ccccc1)N1CCCC1,> 100,0.024,> 5,> 100,> 10,,
[N-]=[N+]=N[C@H]1C[C@@H](C(=O)N2CCCC2)N(C(=O)CCCc2ccccc2)C1,> 100,0.142,> 100,> 100,> 100,,
O=C([C@@H]1C[C@H](n2cc(-c3ccccn3)nn2)CN1C(=O)OCc1ccccc1)N1CCCC1,> 100,0.357,> 100,> 100,53,,
O=C([C@@H]1C[C@H](n2cc(C3CCCCC3)nn2)CN1C(=O)CCCc1ccccc1)N1CCCC1,> 100,0.147,> 5,> 100,> 100,,
N#C[C@@H]1CCCN1C(=O)[C@@H]1C[C@H](N=[N+]=[N-])CN1C(=O)CCCc1ccccc1,> 100,0.003,> 100,> 100,> 100,Active,Active
O=C([C@@H]1C[C@H](n2cc(-c3ccc(F)cc3)nn2)CN1C(=O)CCCc1ccccc1)N1CCCC1,> 100,0.033,,> 100,> 100,,
O=C([C@@H]1CCCN1C(=O)CCCc1ccccc1)N1CCCC1,> 100,,> 100,> 100,> 100,,
O=C([C@@H]1C[C@@H](n2cc(-c3ccccc3)nn2)CN1C(=O)CCCc1ccccc1)N1CCCC1,> 100,0.542,,> 100,> 50,,

# More lines, now with the values ahead:
IC50 [1] [µM],IC50 [2] [µM],IC50 [3] [µM],IC50 [4] [µM],IC50 [5] [µM],inhibition [6],inhibition [7],Compound
,0.09,,,,,,Cn1cnc(-c2cn([C@H]3C[C@@H](C(=O)N4CCCC4)N(C(=O)CCCc4ccccc4)C3)nn2)c1
> 100,0.039,> 100,> 100,> 10,,,O=C([C@@H]1C[C@H](n2cc(C3CC3)nn2)CN1C(=O)CCCc1ccccc1)N1CCCC1
> 100,0.24,> 100,> 50,1.1,,,O=C([C@@H]1C[C@H](n2cc(CN3CCOCC3)nn2)CN1C(=O)CCCc1ccccc1)N1CCCC1
> 100,0.032,> 100,> 100,> 100,,,CC(C)(C)OC(=O)NCc1cn([C@H]2C[C@@H](C(=O)N3CCCC3)N(C(=O)CCCc3ccccc3)C2)nn1
> 100,0.009,> 100,> 100,> 100,Active,Active,CC(C)(C)OC(=O)NCc1cn([C@H]2C[C@@H](C(=O)N3CCC[C@H]3C#N)N(C(=O)CCCc3ccccc3)C2)nn1
> 100,0.11,> 100,> 100,0.6,,,CC(C)(C)OC(=O)N1CCN(Cc2cn([C@H]3C[C@@H](C(=O)N4CCCC4)N(C(=O)CCCc4ccccc4)C3)nn2)CC1
> 10,0.17,> 100,> 100,> 100,,,NCc1cn([C@H]2C[C@@H](C(=O)N3CCCC3)N(C(=O)CCCc3ccccc3)C2)nn1
> 100,0.141,> 100,> 100,> 10,,,CC(C)(C)OC(=O)NCc1cn([C@H]2C[C@@H](C(=O)N3CCCC3)N(C(=O)OCc3ccccc3)C2)nn1
> 10,0.023,> 5,> 100,> 100,,,O=C([C@@H]1C[C@H](n2cc(-c3ccccc3Cl)nn2)CN1C(=O)CCCc1ccccc1)N1CCCC1
> 100,0.28,> 100,> 100,> 100,,,CC(C)(C)OC(=O)NCc1cn([C@@H]2C[C@@H](C(=O)N3CCCC3)N(C(=O)CCCc3ccccc3)C2)nn1
> 100,0.1,> 100,> 100,1.3,,,O=C([C@@H]1C[C@H](n2cc(CN3CCNCC3)nn2)CN1C(=O)CCCc1ccccc1)N1CCCC1
> 100,0.024,,> 100,> 10,,,CN(C)Cc1cn([C@H]2C[C@@H](C(=O)N3CCCC3)N(C(=O)CCCc3ccccc3)C2)nn1
> 100,0.131,,> 100,> 100,,,O=C([C@@H]1C[C@H](n2cc(COCc3ccccc3)nn2)CN1C(=O)CCCc1ccccc1)N1CCCC1
